# This is a sample that favours compounds with a hit; in the whole collection about 2% have one here.
# MLLE-PAM2 inh – inhibitors of PABP1 MLLE–PAM2 peptide binding, primary screen, biochemical, fluorescence polarization, FITC-PAM2, GST-MLLE | AID 588489, 2011 | inhibition, % at 20 µM | Polyadenylate-binding protein 1 (Homo sapiens), P11940 | hit rate 0.36% among 360,000; in the data active means inhibition above about 35%, passing the limit was not always enough;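 further: plate controls were DMSO wells with GST-MLLE for no effect and wells lacking GST-MLLE protein for full effect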
# Target sequence (P11940 whole entry, looked up): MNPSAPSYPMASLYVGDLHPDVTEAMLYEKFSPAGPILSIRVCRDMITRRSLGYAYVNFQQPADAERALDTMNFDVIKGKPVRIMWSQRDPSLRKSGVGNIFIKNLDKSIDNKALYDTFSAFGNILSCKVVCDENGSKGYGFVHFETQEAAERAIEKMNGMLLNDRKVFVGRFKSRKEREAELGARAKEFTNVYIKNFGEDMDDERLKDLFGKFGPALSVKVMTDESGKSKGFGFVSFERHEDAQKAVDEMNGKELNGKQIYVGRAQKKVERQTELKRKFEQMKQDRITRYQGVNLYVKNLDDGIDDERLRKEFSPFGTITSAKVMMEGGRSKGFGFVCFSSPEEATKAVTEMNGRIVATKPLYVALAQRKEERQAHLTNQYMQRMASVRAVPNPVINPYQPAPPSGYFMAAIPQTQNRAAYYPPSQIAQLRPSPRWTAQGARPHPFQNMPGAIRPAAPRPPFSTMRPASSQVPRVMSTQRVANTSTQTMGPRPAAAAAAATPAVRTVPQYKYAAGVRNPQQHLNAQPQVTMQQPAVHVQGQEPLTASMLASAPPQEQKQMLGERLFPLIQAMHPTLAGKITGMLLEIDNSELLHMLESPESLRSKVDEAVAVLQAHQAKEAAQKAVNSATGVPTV
# HCV core dimer – inhibitors of HCV core protein dimerization, primary screen, biochemical, TR-FRET, high-throughput; TR-FRET GST/Flag-core106 dimerization, 1536-well; inhibition, % at 5 µM; hit rate 0.33% among 300,000; AID 1899, 2009;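 active means inhibition above the mean of all tested compounds plus 3 SD, set per screening campaign, cut at about 45% in these data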
#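 Assay system: Tagged HCV core106 pair (GST and Flag) | Buffer or medium: KF-containing HEPES buffer, pH 7.45, DTT, CHAPS, BSA | Also added: Eu donor and XL665 acceptor anti-tag antibodies | Dosing: One concentration, 5 µM, in 0.5% DMSO | Timing: 4 h at 22.5 °C | Technique: TR-FRET 671 and 617 nm emission | Repeats: Singlicate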
# NS3 helicase inh – inhibitors of HCV NS3 helicase, primary screen, biochemical, Cy5 molecular beacon fluorescence. NS3 helicase DNA unwinding. Hepatitis C virus NS3 helicase. AID 1800, 2009. hit rate 0.56% among 290,000. inhibition, % at 10.9 µM;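 active means inhibition above the mean of all tested compounds plus 3 SD, set per campaign, cut at about 35% in these data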;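 further: 0% = DMSO wells and 100% = thioflavine S control wells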
#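 System: HCV NS3 helicase fragment; control set: DMSO and thioflavine S; technique: Cy5 fluorescence at 0 and 60 min, beacon hairpin quenching; reagent: beacon DNA duplex substrate plus ATP; replicates: singlicate; schedule: 1 h reaction at 25 °C, ATP-initiated; medium: MOPS buffer pH 6.5 with MgCl2, DTT, Tween20, BSA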
# PABP FP inh – PABP poly(A) RNA binding inhibitors, primary screen, biochemical, fluorescence polarization, uHTS; Polyadenylate-binding protein 1 (Homo sapiens), P11940; inhibition, % at 35 µM; hit rate 1% among 290,000;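 further: calls also rest on retests at 20 µM and on dose response follow-up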
# eIF4H inh – human eIF4H binding inhibitors, primary screen, translation initiation inhibitor project, biochemical, uHTS, fluorescence polarization. Eukaryotic translation initiation factor 4H (Homo sapiens), Q15056. eIF4H fluorescence polarization binding assay. hit rate 0.94% among 290,000. AID 2012, 2009. inhibition, % at 35 µM;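 further: calls also rest on retests at 20 µM and on dose response follow-up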
# DNA FID counter – compounds displacing fluorescent DNA intercalator, primary screen, artefact control for HCV NS3 helicase inhibitor project, biochemical, FID fluorescence. DNA fluorescent intercalator displacement. hit rate 0.17% among 290,000. inhibition, % at 7.9 µM; in the data active means inhibition above about 37%;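 further: 0% = vehicle and 100% = reference compound; higher means more ethidium bromide displaced from hairpin DNA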
# * = called active by the depositor; u = inconclusive; x = not tested or not shown; + = active, no number. Unless noted, how the calls were made is not given here.
SMILES,MLLE-PAM2 inh,HCV core dimer,NS3 helicase inh,PABP FP inh,eIF4H inh,DNA FID counter
CN(C)c1nc(-c2cn(CCC#N)c3ccccc23)cs1,48.8*,0.5,-18.7,39.0,17.6,5.4
Cc1cc(C)cc(NC(=O)CCN2CCCC2)c1,-18.8,2.3,-9.2,71.1*,-12.2,1.5
O=[N+]([O-])c1ccc(CSc2nc3ccccc3[nH]2)cc1,-74.1,-6.2,-7.5,71.5*,-4.7,8.7
Cc1ccc(N=Cc2ccc(O)cc2O)cc1F,-0.3,1.4,6.2,66.9*,53.5*,2.7
CCOC(=O)C1CCCN(C2=NC(=O)/C(=C/c3ccc(N(C)C)cc3)S2)C1 (centres undefined),-158.6,-26.8,25.5,u,u,-30.8
OC(Cc1ccccc1Br)c1ncc(-c2cccc(C(F)(F)F)c2)[nH]1 (centres undefined),-7.3,x,x,x,x,x
COC(=O)/C(=C\c1ccc([N+](=O)[O-])o1)NC(=O)c1ccccc1,-6.4,-7.3,19.8,120.4*,127.5,-20.9
C=CCc1ccc(OCC(O)COc2ccc(CC=C)cc2OC)c(OC)c1,-12.2,-17.0,-5.7,72.1*,u,-25.0
CCOC(=O)/C=C1\SCC(=O)N1Cc1nnc(-c2ccccc2Br)o1,-51.7,63.8*,12.0,7.8,9.0,-18.3
COc1ccc(NC(=O)CCc2nnc3ccc(NCc4ccco4)nn23)cc1,2.0,0.0,15.8,0.5,2.5,-26.4
COc1cc(Nc2nc3ccccc3n3nnnc23)cc(OC)c1OC,-29.8,-16.4,-4.6,86.6*,79.9*,-1.1
CC(=O)N=C1SC2CS(=O)(=O)CC2N1c1ccc(-c2nc3ccc(C)cc3s2)cc1 (centres undefined),x,10.5,2.1,14.2,4.5,-8.1
CNc1ccccc1,10.7,x,x,x,x,x
O=c1oc2ccccc2c(Nc2cccc(O)c2)c1[N+](=O)[O-],-0.3,17.9,24.1,71.2*,83.9*,-5.9
CCOc1ccc(Br)cc1C1=NN(C(C)=O)C(c2ccc([N+](=O)[O-])s2)O1 (centres undefined),-13.2,x,10.3,4.9,-0.8,1.7
O=C1C(Nc2ccccc2)=C(N2CCCCC2)C(=O)c2ccccc21,24.9,13.1,3.8,-2.1,3.6,1.3
CCOC(=O)c1c(NC(=O)c2ccccc2C(=O)O)sc2c1CCCC2,4.7,4.5,34.8,0.9,-9.8,-28.6
Cc1ccc2c3c(cccc13)-c1ccccc1C2=O,48.1*,-7.8,1.1,9.9*,89.7*,-1.1
O=S(=O)(Nc1ncnc2sc3c(c12)CCC3)c1cc(F)ccc1F,-0.3,3.1,10.0,18.7,-1.1,-0.7
CN1CCC(N(C)S(=O)(=O)c2ccc(NC(=O)COc3ccc(F)cc3Cl)cc2)CC1,-91.0,-7.1,-82.5,77.7*,2.8,26.8
CNC(=S)N/N=C(\C)c1cccc([N+](=O)[O-])c1,18.9,1.6,7.2,120.4,+,2.2
O=C(/C=C/c1ccco1)N1CCc2ccccc21,7.9,4.8,10.2,94.6,17.6*,-10.2
COc1ccc2nc3cc(Cl)ccc3c(C#N)c2c1,53.5*,5.3,-3.2,33.6,32.0,0.1
COc1cc2c(C#N)c(N3CCc4ccccc4C3)nc(N)c2c(N)n1,1.9,44.7,12.6,115.5*,121.5*,-8.9
Cc1ccc(-n2[nH]c(C)c(C=Nc3ccc4[nH]c(=O)[nH]c4c3)c2=O)cc1,37.5,-8.2,16.9,-0.3,4.3,-7.0
SMILES,MLLE-PAM2 inh,HCV core dimer,NS3 helicase inh,PABP FP inh,eIF4H inh,DNA FID counter
COC1=CC(=NCl)C=CC1=NCl,41.5*,x,x,x,x,x
CC(C)C[C@H](N)c1cn([C@@H](CCCCN)C(=O)N2CCNCC2)nn1,10.2,-0.6,2.7,51.8*,16.0,35.8
CC(C)(C)NC(=O)CSc1nccn1Cc1ccccc1,-64.7,1.2,-8.9,42.3*,67.6*,-3.4
CC(C)/C(C=O)=C(/NC1CCCCC1)c1ccccc1,6.3,-1.2,x,x,x,x
Cc1cc(C)c(C#N)c(N2CCCC(C(N)=O)C2)n1 (centres undefined),3.0,-1.1,0.1,-6.7,-12.5,1.0
Cc1ccc(CNC(=O)c2ccc(Br)o2)cc1,-5.8,-2.6,4.1,6.2,16.1,-6.2
CCOC(=O)N1CCC(Nc2nc3ccccc3n3nnnc23)CC1,7.7,7.0,-0.5,47.7*,u,-21.0
Cc1sc2nc(SCc3ccccc3)n(Cc3ccco3)c(=O)c2c1C,-6.2,-4.7,3.1,-2.5,0.9,0.4
COc1cccc(NC(=S)N(CCCN2CCCC2)Cc2ccco2)c1,6.7,-1.8,0.8,50.1,+,0.6
C[C@@H]1CN([C@H](C)CO)C(=O)CCCn2nncc2CO[C@H]1CN(C)S(=O)(=O)c1ccccc1F,-3.1,x,x,x,x,x
CCOC(=O)C1CCCN(C(=O)c2cccc(S(=O)(=O)N(Cc3ccccc3)c3ccccc3OC)c2)C1 (centres undefined),4.1,4.5,x,x,x,x
COc1ccc(Cc2nnc(NC(=O)C3CCCO3)s2)cc1OC (centres undefined),44.9*,5.2,3.5,0.0,-6.6,-4.0
CN(C)S(=O)(=O)c1ccc(C(=O)OCC(=O)NCc2ccco2)cc1,-15.1,6.5,-2.5,u,69.2*,-4.5
CC1(C)CC(=O)C2=C(C1)Nc1ccccc1NC2c1ccccc1F (centres undefined),47.7*,5.7,-8.0,19.7,3.4,-8.8
Cc1c(C(=O)O)cccc1N1C(=O)Nc2ccccc2N1O,-10.7,-3.7,-0.8,9.0,-4.4,4.9
CC1(C(=O)NS(=O)(=O)c2ccc(C#N)cc2)CCN1C(=O)c1cccc2ccccc12 (centres undefined),-7.9,x,x,x,x,x
NS(=O)(=O)c1ccc(N=Nc2c(O)c(C(=O)O)cc3ccccc23)cc1,-3.1,-3.0,34.8,2.1,8.1,-10.4
O=C(/C=C/c1ccco1)Nc1scc(-c2ccccc2)c1C(=O)O,1.1,-1.8,28.6,67.2*,79.4*,-30.9
Cc1sc2ncnc(Nc3ccc(N4CCOCC4)cc3)c2c1-c1ccccc1,-22.4,-0.9,-2.0,119.8*,u,-4.2
CC(C)(C)OC(=O)C[C@H]1C/C=C\C[C@H](CC(=O)N[C@H](CO)Cc2ccccc2)C(=O)N2CCC[C@@H]2COC1=O,1.4,x,x,x,x,x
Cc1ccc(OCC(=O)Nc2oc(-c3ccccc3)c(-c3ccccc3)c2C#N)cc1,3.2,47.1*,-0.6,x,x,-3.4

# Source: PubChem BioAssay
